Source: ChEMBL document CHEMBL1152650, “Synthesis and in vitro evaluation of pteridine analogues as monoamine oxidase B and nitric oxide synthase inhibitors” (Bioorg Med Chem, 2009)

Legend:
[1] = Inhibition of MAOB from baboon liver by spectrophotometry; parameters: species or system Papio hamadryas
How it was run: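 Mitochondrial fraction of baboon liver (no MAO-A activity, so no clorgyline), 0.15 mg protein/mL in 100 mM sodium phosphate pH 7.4. Substrate MMTP 50 µM, 4% DMSO final. Incubated 37 °C for 10 min, then stopped with perchloric acid and centrifuged. MMDP+ read at 420 nm. At least eight concentrations over 3 orders of magnitude; IC50 from sigmoidal fit, mean ± SEM of duplicates.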

[2] = Inhibition of NOS in Sprague-Dawley rat brain homogenate assessed as conversion of oxy-hemoglobin to met-hemoglobin; type: tissue-based
How it was run: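 Brain of male Sprague-Dawley rat homogenised in HEPES/sucrose/EDTA/DTT with protease inhibitors and PMSF; the 12,000g supernatant is the enzyme source. Mix holds 500 µM HEPES, 250 µM CaCl2, homogenate from 2.36 mg tissue and 5% DMSO. Pre-incubated 3 min at 37 °C, then started with oxyHb 1.09 µM, NADPH 100 µM and L-arginine 100 µM. Scanned 390–430 nm every 10 s for 10 min; metHb taken as A401−A411. IC50 from rate versus log concentration.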

[3] = Inhibition of recombinant NOS from rat brain
[4] = molecular target: T1, Amine oxidase [flavin-containing] B (Mus musculus, UniProt Q8BW75); assay: Inhibition of mouse brain MAOB
T1 sequence (Q8BW75 whole entry): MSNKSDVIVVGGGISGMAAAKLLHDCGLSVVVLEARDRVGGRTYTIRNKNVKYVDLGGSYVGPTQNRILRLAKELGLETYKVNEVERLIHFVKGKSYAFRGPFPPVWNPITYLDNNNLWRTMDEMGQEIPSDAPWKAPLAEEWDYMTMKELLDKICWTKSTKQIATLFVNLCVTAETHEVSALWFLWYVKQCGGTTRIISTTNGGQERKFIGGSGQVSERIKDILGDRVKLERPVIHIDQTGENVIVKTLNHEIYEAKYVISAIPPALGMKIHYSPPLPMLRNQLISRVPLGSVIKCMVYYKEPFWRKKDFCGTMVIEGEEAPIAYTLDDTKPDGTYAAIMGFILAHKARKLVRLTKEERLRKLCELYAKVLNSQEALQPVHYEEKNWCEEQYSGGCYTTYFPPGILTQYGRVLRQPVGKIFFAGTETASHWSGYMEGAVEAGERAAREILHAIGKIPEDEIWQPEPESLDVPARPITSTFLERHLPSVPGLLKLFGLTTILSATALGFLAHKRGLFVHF

[5] = species on record: Papio hamadryas; assay: Inhibition of MAOB from baboon liver at 100 uM by spectrophotometry
[6] = species on record: Rattus norvegicus; assay: Ratio of IC50 for aminoguanidine to IC50 for drug for NOS in Sprague-Dawley rat brain homogenate; type: tissue-based
[7] = species on record: Papio hamadryas; assay: Inhibition of MAOB from baboon liver at 30 uM by spectrophotometry

`Cn1c(N)c(/N=C/c2cccc(Cl)c2)c(=O)n(C)c1=O` showed an IC50 [1] of 7.03 µM, a Ki [1] of 4.06 µM and an IC50 [2] of 6970 µM.

Compound `C[C@H](O)[C@H](O)C1CNc2nc(N)nc(N)c2N1` (some centres not stated) has a Ki [3] of 0.013 µM.

Compound `Cn1c(N)c(/N=C/C=C/c2ccccc2)c(=O)n(C)c1=O` has an IC50 [1] of 12.1 µM and a Ki [1] of 6.96 µM.

For `Cn1c(=O)c2c(nc(/C=C/c3cccc(Cl)c3)n2C)n(C)c1=O`, the Ki [4] was 0.1 µM.

In the case of `Cn1c(=O)c2nc(-c3ccccc3)cnc2n(C)c1=O`, the inhibition [5] is reported as 12.2%, the IC50 [2] is reported as 443 µM and the Ratio IC50 [6] is reported as 23.

With `Nc1nc(N)c2c(n1)NCC(c1ccccc1)N2` (configuration not stated) the IC50 [3] was 6 µM.

Work on `Cn1c(=O)c2nc(/C=C/c3cccc(Cl)c3)cnc2n(C)c1=O` yielded an IC50 [1] of 0.314 µM, a Ki [1] of 0.181 µM and an IC50 [2] of 1060 µM.

Compound `Cn1c(=O)c2nc(-c3cccc(Cl)c3)cnc2n(C)c1=O` has an IC50 [1] of 4.89 µM and a Ki [1] of 2.82 µM.

In the case of `Cn1c(N)c(/N=C/c2ccccc2)c(=O)n(C)c1=O`, the inhibition [7] is reported as 17.8%, the IC50 [2] is reported as 467 µM and the Ratio IC50 [6] is reported as 23.

Compound `Cn1c(N)c(/N=C/C=C/c2cccc(Cl)c2)c(=O)n(C)c1=O` has an IC50 [1] of 0.602 µM, a Ki [1] of 0.348 µM and an IC50 [2] of 577 µM.
